Assay results from different studies.
Protocols differ between the studies behind these lines.
Target: Eukaryotic translation initiation factor 2-alpha kinase 1 (EIF2AK1, Homo sapiens, UniProt Q9BQI3)
Tested at: 1 µM

O=C(NCc1ncc(C(F)(F)F)cc1Cl)c1ccc2c(c1)C1(CCS(=O)(=O)CC1)[C@@H](C1CC1)N2S(=O)(=O)c1ccc(F)cc1
remaining binding (cell-free assay, competition with immobilised ligand): 94%

COc1cnc(Nc2cccc(S(N)(=O)=O)c2)nc1N1CCN(c2ccccc2)C(=O)C1
remaining binding (binding, competition with immobilised ligand): 89%

c1cnn2ncc(-c3ccnc(N4CCC45COC5)n3)c2c1
remaining binding (binding): 49%

O=C(NCCCN1CCOCC1)c1ccc(Nc2ncc(Cl)c(-c3ccc(Cl)s3)n2)cc1
remaining binding (binding, competition with immobilised ligand): 97%

CN(C)c1nccc(-c2cnc3ncccn23)n1
remaining binding (binding): 69%

Nc1cnc(N2CCc3cc(S(=O)(=O)Nc4c(F)cc(Cl)cc4F)cc(N4CCCC4=O)c32)nc1
remaining binding (cell-free assay, competition with immobilised ligand): 94%

O=C(NCC1CCOCC1)c1n[nH]cc1NC(=O)c1c(F)cccc1F
remaining binding (binding, competition with immobilised ligand): 87%

CO[C@@H](C)c1c(Nc2ccc([C@H](N(C)C(=O)C3CCS(=O)(=O)CC3)C(F)(F)F)cc2)cnc2cc(Cl)nn12
remaining binding (cell-free assay, competition with immobilised ligand): 100%

CN(C)c1nccc(-c2cnn3ncccc23)n1
remaining binding (binding): 100%

CN1CCN(c2cnc3c(C4CCN(C(=O)c5ccc(OC(F)(F)F)cc5N)CC4)ncnc3c2)CC1
remaining binding (cell-free assay, competition with immobilised ligand): 100%

CN(CCCC(F)(F)F)c1nccc(-c2cnn3ncccc23)n1
remaining binding (binding): 100%

Cc1nc(N2CC[C@@H](O)C2)ncc1-c1cc(C(F)(F)F)cc2[nH]ncc12
remaining binding (binding, competition with immobilised ligand): 98%

COc1ccnn2ncc(-c3ccnc(N(C)C)n3)c12
remaining binding (binding): 95%

CNC(=O)[C@@H]1CC[C@@H](n2c(-c3ccc4cnccc4c3)nc3ccc(C(=O)NCc4cccc(C(N)=O)c4)cc32)C1
remaining binding (binding, competition with immobilised ligand): 100%

Cc1nc(C2CCN(C(=O)c3ccc(OC(F)(F)F)cc3N)CC2)c2ncc(N3CCN(C)CC3)cc2n1
remaining binding (cell-free assay, competition with immobilised ligand): 85%

N[C@H]1CCN(c2nccc(-c3cnn4ncccc34)n2)C1
remaining binding (binding): 78%

C=CC(=O)N1CCC(C(=O)NCC(=O)N2CCN(c3nc(-c4cnc(N)nc4C(F)F)nc(N4CCOCC4)n3)CC2)CC1
remaining binding (binding, competition with immobilised ligand): 94%

O=C(NCCCN1CCOCC1)c1ccc(Nc2nccc(-c3cc4ccccc4s3)n2)cc1
remaining binding (binding, competition with immobilised ligand): 100%

Nc1ncc2c(n1)-c1c([nH]c3ccc(C#CC4CC4)cc13)CCCC2
remaining binding (binding, competition with immobilised ligand): 80%

Cc1cnc(Nc2ccc(C(=O)N3CCC(N4CCCC4)CC3)cc2)nc1-c1cc2ccccc2s1
remaining binding (binding, competition with immobilised ligand): 100%

C[C@@H]1CCN(c2nccc(-c3cnn4ncccc34)n2)C1
remaining binding (binding): 79%

FC(F)(F)c1ccc2c(c1)nc(-c1cccnc1)n2C1CC1
remaining binding (cell-free assay, competition with immobilised ligand): 100%
